Results from article PMC10582670 (Clinical and Translational Science, 2023).
Values joined by “and” are separate entries in the source; they are usually repeats but may differ in a detail not shown here. Equal values may be shown once.

Test system: healthy volunteers
Experiment: Safety and tolerability
Format: in vivo, human
Summary of the method: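 Healthy volunteers aged 18–55 y, BMI 18–30 kg/m², randomised double-blind 8:2 to once-daily oral drug or placebo for up to 14 days, with follow-up visits on days 21 and 42. Treatment-emergent AEs coded with MedDRA 23.1 and graded with the WHO toxicity scale, alongside ECGs, laboratory tests and vital signs. The safety population was all subjects receiving at least one dose.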

[1] = SAD (fasted) All GDC-8264, n = 28

In the case of `O=C(c1nc2n(n1)[C@H](c1ccccc1)C[C@@H]2F)C1CC1` [GDC‐8264], the “No. of TEAEs” value (SAD (fasted) 75 mg, n = 5) is reported as 8, the No. of deaths (SAD (fasted) 75 mg, n = 5) is reported as 0 no. of subjects (%) and the “No. of subjects with at least one Related TEAE” value (SAD (fasted) 75 mg, n = 5) is reported as 1 (20.0) no. of subjects (%). The “No. of subjects with at least one Serious TEAE” value (SAD (fasted) 75 mg, n = 5) was 0 no. of subjects (%), the “No. of subjects with at least one TEAE” value (SAD (fasted) 75 mg, n = 5) was 3 (60.0) no. of subjects (%) and the “No. of subjects withdrawn from study due to a TEAE” value (“No. of subjects withdrawn” below) (SAD (fasted) 75 mg, n = 5) was 0 no. of subjects (%). The “TEAE Abdominal pain” value (SAD (fasted) 75 mg, n = 5) was 0 no. of subjects (%), the “TEAE Back pain” value (SAD (fasted) 75 mg, n = 5) was 1 (20.0) no. of subjects (%) and the “TEAE Catheter site pain” value (SAD (fasted) 75 mg, n = 5) was 0 no. of subjects (%). For the same compound, the “TEAE Dermatitis contact” value (SAD (fasted) 75 mg, n = 5) was 2 (40.0) no. of subjects (%), the “TEAE Diarrhea” value (SAD (fasted) 75 mg, n = 5) was 0 no. of subjects (%) and the “TEAE Dizziness” value (SAD (fasted) 75 mg, n = 5) was 0 no. of subjects (%). For the same compound, the “TEAE Dyspepsia” value (SAD (fasted) 75 mg, n = 5) was 0 no. of subjects (%), the “TEAE Gastrointestinal sounds abnormal” value (SAD (fasted) 75 mg, n = 5) was 1 (20.0) no. of subjects (%) and the “TEAE Gingivitis” value (SAD (fasted) 75 mg, n = 5) was 0 no. of subjects (%). For the same compound, the “TEAE Headache” value (SAD (fasted) 75 mg, n = 5) was 0 no. of subjects (%), the “TEAE Medical device site dermatitis” value (SAD (fasted) 75 mg, n = 5) was 0 no. of subjects (%) and the “TEAE Myalgia” value (SAD (fasted) 75 mg, n = 5) was 1 (20.0) no. of subjects (%). For the same compound, the “TEAE Nausea” value (SAD (fasted) 75 mg, n = 5) was 2 (40.0) no. of subjects (%), the “TEAE Presyncope” value (SAD (fasted) 75 mg, n = 5) was 0 no. of subjects (%) and the “TEAE Somnolence” value (SAD (fasted) 75 mg, n = 5) was 0 no. of subjects (%). For the same compound, the “No. of TEAEs” value (SAD (fasted) 150 mg, n = 5) was 6, the No. of deaths (SAD (fasted) 150 mg, n = 5) was 0 no. of subjects (%) and the “No. of subjects with at least one Related TEAE” value (SAD (fasted) 150 mg, n = 5) was 3 (60.0) no. of subjects (%). The “No. of subjects with at least one Serious TEAE” value (SAD (fasted) 150 mg, n = 5) was 0 no. of subjects (%), the “No. of subjects with at least one TEAE” value (SAD (fasted) 150 mg, n = 5) was 4 (80.0) no. of subjects (%) and the “No. of subjects withdrawn” value (SAD (fasted) 150 mg, n = 5) was 0 no. of subjects (%). For the same compound, the “TEAE Abdominal pain” value (SAD (fasted) 150 mg, n = 5) was 0 no. of subjects (%), the “TEAE Back pain” value (SAD (fasted) 150 mg, n = 5) was 0 no. of subjects (%) and the “TEAE Catheter site pain” value (SAD (fasted) 150 mg, n = 5) was 0 no. of subjects (%). For the same compound, the “TEAE Dermatitis contact” value (SAD (fasted) 150 mg, n = 5) was 1 (20.0) no. of subjects (%), the “TEAE Diarrhea” value (SAD (fasted) 150 mg, n = 5) was 0 no. of subjects (%) and the “TEAE Dizziness” value (SAD (fasted) 150 mg, n = 5) was 0 no. of subjects (%). The “TEAE Dyspepsia” value (SAD (fasted) 150 mg, n = 5) was 0 no. of subjects (%), the “TEAE Gastrointestinal sounds abnormal” value (SAD (fasted) 150 mg, n = 5) was 1 (20.0) no. of subjects (%) and the “TEAE Gingivitis” value (SAD (fasted) 150 mg, n = 5) was 0 no. of subjects (%). For the same compound, the “TEAE Headache” value (SAD (fasted) 150 mg, n = 5) was 1 (20.0) no. of subjects (%), the “TEAE Medical device site dermatitis” value (SAD (fasted) 150 mg, n = 5) was 0 no. of subjects (%) and the “TEAE Myalgia” value (SAD (fasted) 150 mg, n = 5) was 0 no. of subjects (%). The “TEAE Nausea” value (SAD (fasted) 150 mg, n = 5) was 1 (20.0) no. of subjects (%), the “TEAE Presyncope” value (SAD (fasted) 150 mg, n = 5) was 0 no. of subjects (%) and the “TEAE Somnolence” value (SAD (fasted) 150 mg, n = 5) was 0 no. of subjects (%). For the same compound, the “No. of TEAEs” value (SAD (fasted) 225 mg, n = 6) was 7, the No. of deaths (SAD (fasted) 225 mg, n = 6) was 0 no. of subjects (%) and the “No. of subjects with at least one Related TEAE” value (SAD (fasted) 225 mg, n = 6) was 0 no. of subjects (%). The “No. of subjects with at least one Serious TEAE” value (SAD (fasted) 225 mg, n = 6) was 0 no. of subjects (%), the “No. of subjects with at least one TEAE” value (SAD (fasted) 225 mg, n = 6) was 3 (50.0) no. of subjects (%) and the “No. of subjects withdrawn” value (SAD (fasted) 225 mg, n = 6) was 0 no. of subjects (%). The “TEAE Abdominal pain” value (SAD (fasted) 225 mg, n = 6) was 0 no. of subjects (%), the “TEAE Back pain” value (SAD (fasted) 225 mg, n = 6) was 0 no. of subjects (%) and the “TEAE Catheter site pain” value (SAD (fasted) 225 mg, n = 6) was 0 no. of subjects (%). The “TEAE Dermatitis contact” value (SAD (fasted) 225 mg, n = 6) was 0 no. of subjects (%), the “TEAE Diarrhea” value (SAD (fasted) 225 mg, n = 6) was 0 no. of subjects (%) and the “TEAE Dizziness” value (SAD (fasted) 225 mg, n = 6) was 0 no. of subjects (%). The “TEAE Dyspepsia” value (SAD (fasted) 225 mg, n = 6) was 0 no. of subjects (%), the “TEAE Gastrointestinal sounds abnormal” value (SAD (fasted) 225 mg, n = 6) was 0 no. of subjects (%) and the “TEAE Gingivitis” value (SAD (fasted) 225 mg, n = 6) was 0 no. of subjects (%). The “TEAE Headache” value (SAD (fasted) 225 mg, n = 6) was 0 no. of subjects (%), the “TEAE Medical device site dermatitis” value (SAD (fasted) 225 mg, n = 6) was 2 (33.3) no. of subjects (%) and the “TEAE Myalgia” value (SAD (fasted) 225 mg, n = 6) was 1 (16.7) no. of subjects (%). For the same compound, the “TEAE Nausea” value (SAD (fasted) 225 mg, n = 6) was 0 no. of subjects (%), the “TEAE Presyncope” value (SAD (fasted) 225 mg, n = 6) was 1 (16.7) no. of subjects (%) and the “TEAE Somnolence” value (SAD (fasted) 225 mg, n = 6) was 0 no. of subjects (%). The “No. of TEAEs” value [1] was 33, the No. of deaths [1] was 0 no. of subjects (%) and the “No. of subjects with at least one Related TEAE” value [1] was 4 (14.3) no. of subjects (%). The “No. of subjects with at least one Serious TEAE” value [1] was 0 no. of subjects (%), the “No. of subjects with at least one TEAE” value [1] was 19 no. of subjects (%) and 19 (67.9) no. of subjects (%) and the “No. of subjects withdrawn” value [1] was 0 no. of subjects (%). For the same compound, the “TEAE Abdominal pain” value [1] was 2 (7.1) no. of subjects (%), the “TEAE Back pain” value [1] was 1 (3.6) no. of subjects (%) and the “TEAE Catheter site pain” value [1] was 1 (3.6) no. of subjects (%). The “TEAE Dermatitis contact” value [1] was 4 (14.3) no. of subjects (%), the “TEAE Diarrhea” value [1] was 0 no. of subjects (%) and the “TEAE Dyspepsia” value [1] was 1 (3.6) no. of subjects (%). The “TEAE Gastrointestinal sounds abnormal” value [1] was 2 (7.1) no. of subjects (%), the “TEAE Gingivitis” value [1] was 0 no. of subjects (%) and the “TEAE Headache” value [1] was 4 (14.3) no. of subjects (%). For the same compound, the “TEAE Medical device site dermatitis” value [1] was 2 (7.1) no. of subjects (%), the “TEAE Myalgia” value [1] was 2 (7.1) no. of subjects (%) and the “TEAE Nausea” value [1] was 3 (10.7) no. of subjects (%). For the same compound, the “TEAE Presyncope” value [1] was 2 (7.1) no. of subjects (%), the “TEAE Somnolence” value [1] was 0 no. of subjects (%) and the “No. of TEAEs” value (SAD (high fat) 75 mg, n = 5) was 4. The No. of deaths (SAD (high fat) 75 mg, n = 5) was 0 no. of subjects (%), the “No. of subjects with at least one Related TEAE” value (SAD (high fat) 75 mg, n = 5) was 0 no. of subjects (%) and the “No. of subjects with at least one Serious TEAE” value (SAD (high fat) 75 mg, n = 5) was 0 no. of subjects (%). The “No. of subjects with at least one TEAE” value (SAD (high fat) 75 mg, n = 5) was 2 (40.0) no. of subjects (%), the “No. of subjects withdrawn” value (SAD (high fat) 75 mg, n = 5) was 0 no. of subjects (%) and the “TEAE Abdominal pain” value (SAD (high fat) 75 mg, n = 5) was 0 no. of subjects (%). The “TEAE Back pain” value (SAD (high fat) 75 mg, n = 5) was 0 no. of subjects (%), the “TEAE Catheter site pain” value (SAD (high fat) 75 mg, n = 5) was 0 no. of subjects (%) and the “TEAE Dermatitis contact” value (SAD (high fat) 75 mg, n = 5) was 1 (20.0) no. of subjects (%). For the same compound, the “TEAE Diarrhea” value (SAD (high fat) 75 mg, n = 5) was 0 no. of subjects (%), the “TEAE Dizziness” value (SAD (high fat) 75 mg, n = 5) was 0 no. of subjects (%) and the “TEAE Dyspepsia” value (SAD (high fat) 75 mg, n = 5) was 0 no. of subjects (%). The “TEAE Gastrointestinal sounds abnormal” value (SAD (high fat) 75 mg, n = 5) was 0 no. of subjects (%), the “TEAE Gingivitis” value (SAD (high fat) 75 mg, n = 5) was 0 no. of subjects (%) and the “TEAE Headache” value (SAD (high fat) 75 mg, n = 5) was 1 (20.0) no. of subjects (%). For the same compound, the “TEAE Medical device site dermatitis” value (SAD (high fat) 75 mg, n = 5) was 0 no. of subjects (%), the “TEAE Myalgia” value (SAD (high fat) 75 mg, n = 5) was 0 no. of subjects (%) and the “TEAE Nausea” value (SAD (high fat) 75 mg, n = 5) was 1 (20.0) no. of subjects (%). For the same compound, the “TEAE Presyncope” value (SAD (high fat) 75 mg, n = 5) was 0 no. of subjects (%), the “TEAE Somnolence” value (SAD (high fat) 75 mg, n = 5) was 0 no. of subjects (%) and the “changes in clinical laboratory results, vital signs, ECGs, or physical examinations” value (SAD and MAD stages) was “no significant changes”. The “severity of adverse events in GDC-8264-treated subjects” value (both stages (SAD and MAD)) was “mild”.
